From ChEMBL document CHEMBL1152640, “Synthesis and antiproliferative evaluation of 6-arylindeno[1,2-c]quinoline derivatives” (Bioorg Med Chem, 2009)
Active and inactive are the calls of the source. The rule behind the calls is not given here.

Assays:
[1] = Antiproliferative activity against human H1299 cells after 72 hrs by XTT assay; assay type: functional; settings: NCI-H1299, 72 h
How it was run: (§1)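 Cells were grown as monolayers in DMEM with 10% FBS, penicillin, streptomycin and amphotericin at 37 °C and 5% CO2. Plating was 5×10³ cells/well, with treatment for 72 h in 10% FBS medium, a medium change, then another day. XTT (1 mg/mL) plus PMS in serum-free medium was added for 4 h at 37 °C and read at 492 nm. Growth was taken as % of control (mean of n = 3). GI50 was taken from the linear portion of the curve as the 50% absorbance reduction.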

A549 [2] = test: Antiproliferative activity against human A549 cells after 72 hrs by XTT assay; assay type: functional; settings: A549, 72 h; how it was run: as §1
HepG2 = test: Antiproliferative activity against human HepG2 cells after 72 hrs by XTT assay; assay type: functional; settings: HepG2, 72 h; how it was run: as §1
[3] = Antiproliferative activity against human HepG2(2.2.1) cells after 72 hrs by XTT assay; assay type: functional; settings: HepG2, 72 h; how it was run: as §1
[4] = Cytotoxicity against human MRC5 cells after 72 hrs by XTT assay; assay type: cell-based; how it was run: as §1
[5] = Antiproliferative activity against human Hep3B cells after 72 hrs by XTT assay; assay type: functional, Hep 3B2; how it was run: as §1
A549 [6] = test: Cell cycle arrest in human A549 cells assessed as accumulation at subG1 phase at 10.0 uM after 24 hrs by flow cytometry; assay type: functional
How it was run: (§2)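 A549 cells were exposed to DMSO or compound at 0.1, 1.0, 5.0 or 10.0 µM for 24 h. Cells were harvested, rinsed in PBS, fixed in 70% ethanol and stored at −20 °C. Staining used propidium iodide solution with 0.2 mg/mL RNase and 0.1% Triton X-100, at least 30 min at room temperature in the dark. Cell-cycle phases were read by flow cytometry.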

A549 [7] = test: Cell cycle arrest in human A549 cells assessed as accumulation at S phase at 5.0 uM after 24 hrs by flow cytometry; assay type: functional; how it was run: as §2
A549 [8] = test: Cell cycle arrest in human A549 cells assessed as accumulation at G2/M phase at 5.0 uM after 24 hrs by flow cytometry; assay type: functional; how it was run: as §2
A549 [9] = test: Cell cycle arrest in human A549 cells assessed as accumulation at S phase at 10.0 uM after 24 hrs by flow cytometry; assay type: functional; how it was run: as §2
A549 [10] = test: Cell cycle arrest in human A549 cells assessed as accumulation at G1 phase at 10.0 uM after 24 hrs by flow cytometry; assay type: functional; how it was run: as §2
A549 [11] = test: Cell cycle arrest in human A549 cells assessed as accumulation at G2/M phase at 10.0 uM after 24 hrs by flow cytometry; assay type: functional; how it was run: as §2
A549 [12] = test: Cell cycle arrest in human A549 cells assessed as accumulation at G1 phase at 5.0 uM after 24 hrs by flow cytometry; assay type: functional; how it was run: as §2
A549 [13] = test: Cell cycle arrest in human A549 cells assessed as accumulation at subG1 phase at 5.0 uM after 24 hrs by flow cytometry; assay type: functional; how it was run: as §2
A549 [14] = test: Cell cycle arrest in human A549 cells assessed as accumulation at G2/M phase at 1.0 uM after 24 hrs by flow cytometry; assay type: functional; how it was run: as §2
A549 [15] = test: Cell cycle arrest in human A549 cells assessed as accumulation at subG1 phase at 1.0 uM after 24 hrs by flow cytometry; assay type: functional; how it was run: as §2
A549 [16] = test: Cell cycle arrest in human A549 cells assessed as accumulation at S phase at 1.0 uM after 24 hrs by flow cytometry; assay type: functional; how it was run: as §2
A549 [17] = test: Cell cycle arrest in human A549 cells assessed as accumulation at G1 phase at 1.0 uM after 24 hrs by flow cytometry; assay type: functional; how it was run: as §2
A549 [18] = test: Induction of apoptosis in human A549 cells assessed as PARP cleavage after 24 hrs by Western blot; assay type: functional, cell-based
How it was run: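 Exponentially growing A549 cells were treated for 24 h, then lysed on ice for 30 min in Tris pH 7.5/NP-40 buffer with protease and phosphatase inhibitors. Protein was measured by Bradford, and 20 µg was resolved on 10% SDS–PAGE and transferred to PVDF. Blots were blocked in 5% milk, probed with anti-PARP (1:1000, 2 h) then HRP anti-rabbit (1:5000, 30 min), and reprobed for β-actin as a loading check.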

A549 [19] = test: Induction of apoptosis in human A549 cells assessed as DNA fragmentation after 24 hrs by agarose gel electrophoresis; assay type: functional, cell-based
How it was run: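 A549 cells were treated at 1.0, 5.0 or 10.0 µM for 24 h and washed in PBS. Total genomic DNA was isolated with a kit and run on a 2.0% agarose gel in 1× TAE at 100 V.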

A549 [20] = test: Cell cycle arrest in human A549 cells assessed as accumulation at G2/M phase at 0.1 uM after 24 hrs by flow cytometry; assay type: functional; how it was run: as §2
A549 [21] = test: Cell cycle arrest in human A549 cells assessed as accumulation at S phase at 0.1 uM after 24 hrs by flow cytometry; assay type: functional; how it was run: as §2
A549 [22] = test: Induction of apoptosis in human A549 cells assessed as microtubule network damage at 10.0 uM after 24 hrs by immunofluorescence; assay type: functional, cell-based
How it was run: (§3)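 A549 cells on cover glasses were treated for 24 h, then fixed in 4% paraformaldehyde for 1 h. Glycine-PBS wash, then permeabilization with 2% FBS and 0.4% Triton X-100 for 15 min. Cells were stained with anti-β-tubulin monoclonal (1:1000, 4 °C overnight), then FITC anti-mouse IgG (1:200, 1 h, room temperature). DAPI was added for nuclei, and imaging was by confocal laser scanning microscopy.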

A549 [23] = test: Induction of apoptosis in human A549 cells assessed as apoptotic bodies after 24 hrs by fluorescence microscopy; assay type: functional, cell-based; how it was run: as §3
A549 [24] = test: Cell cycle arrest in human A549 cells assessed as accumulation at subG1 phase at 0.1 uM after 24 hrs by flow cytometry; assay type: functional; how it was run: as §2
A549 [25] = test: Cell cycle arrest in human A549 cells assessed as accumulation at G1 phase at 0.1 uM after 24 hrs by flow cytometry; assay type: functional; how it was run: as §2
A549 [26] = test: Induction of apoptosis in human A549 cells assessed as shrinkage in microtubule network at 1.0 uM after 24 hrs by immunofluorescence; assay type: functional, cell-based; how it was run: as §3
A549 [27] = test: Induction of apoptosis in human A549 cells assessed as morphological changes after 24 hrs by fluorescence microscopy; assay type: functional, cell-based
How it was run: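 A549 cells were treated with DMSO or compound at 1, 5 or 10 µM for 24 h at 37 °C, then photographed under a microscope.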

Row | Compound | GI50 [1] [µM] | GI50 (A549 [2]) [µM] | GI50 (HepG2) [µM] | GI50 [3] [µM] | GI50 at 72 h [4] [µM] | GI50 [5] [µM] | further results
1 | O=C1c2cc(OCCN3CCCC3)ccc2-c2c(-c3ccc(OCCN4CCCC4)cc3)nc3ccccc3c21 | 6.95 | 3.75 | 4.03 | 6.15 | 5.31 | 3.46 | –
2 | O=C1c2cc(OCCN3CCCC3)ccc2-c2c(-c3ccc(OCCN4CCCC4)cc3)nc3ccc(F)cc3c21 | 4.3 | 6.23 | 4.92 | 6.11 | 5.15 | 6.24 | –
3 | O=C1c2cc(O)ccc2-c2c(-c3ccc(OCCN4CCCCC4)cc3)nc3ccc(F)cc3c21 | 5.32 | 6 | 4.78 | 6.03 | 5.91 | 6.61 | –
4 | O=C1c2cc(O)ccc2-c2c(-c3ccc(OCCN4CCCC4)cc3)nc3ccc(F)cc3c21 | 5.25 | 6.63 | 6.1 | 5.69 | 6.02 | 6.34 | –
5 | O=C1c2cc(O)ccc2-c2c(-c3ccc(O)cc3)nc3ccccc3c21 | > 10 | > 10 | 9.12 | > 10 | > 10 | > 10 | –
6 | O=C1c2cc(OCCN3CCCC3)ccc2-c2c(-c3ccc(OCCN4CCCC4)cc3)nc3ccc(OCCN4CCCC4)cc3c21 | 0.37 | 0.67 | 0.62 | 3.44 | 0.71 | 1.73 | –
7 | O=C1c2cc(O)ccc2-c2c(-c3ccc(O)cc3)nc3ccc(O)cc3c21 | 10.4 | 4.98 | 5.51 | 6.61 | 10.3 | 12.2 | –
8 | O=C1c2cc(O)ccc2-c2c(-c3ccc(OCCN4CCCC4)cc3)nc3ccccc3c21 | 7.05 | 4.33 | 4.28 | 6.06 | 3.16 | 3.4 | –
9 | COc1ccc(-c2nc3ccccc3c3c2-c2ccc(OC)cc2C3=O)cc1 | > 10 | > 10 | > 10 | > 10 | > 10 | > 10 | –
10 | O=C1c2cc(O)ccc2-c2c(-c3ccc(OCCN4CCCCC4)cc3)nc3ccccc3c21 | 6.55 | 5.06 | 4.3 | 6.4 | 3.1 | 5.4 | –
11 | O=C1c2cc(O)ccc2-c2c(-c3ccc(O)cc3)nc3ccc(F)cc3c21 | 5.88 | > 10 | > 10 | > 10 | > 10 | 9.01 | –
12 | COc1ccc(-c2nc3ccc(OC)cc3c3c2-c2ccc(OC)cc2C3=O)cc1 | 7.84 | > 10 | > 10 | > 10 | 10.2 | 12.5 | Activity (A549 [6]): 1%; Activity (A549 [7]): 14.3%; Activity (A549 [8]): 7.8%; Activity (A549 [9]): 14.7%; Activity (A549 [10]): 76.9%; Activity (A549 [11]): 8.4%; Activity (A549 [12]): 77.9%; Activity (A549 [13]): 1%; Activity (A549 [14]): 8.6%; Activity (A549 [15]): 0.9%; Activity (A549 [16]): 13.2%; Activity (A549 [17]): 78.2%
13 | CCc1c2c(nc3ccc(OC(=O)N4CCC(N5CCCCC5)CC4)cc13)-c1cc3c(c(=O)n1C2)COC(=O)[C@]3(O)CC [IRINOTECAN] | > 10 | > 10 | 5.94 | > 10 | 77.5 | 4.73 | –
14 | COc1ccc(-c2nc3ccc(F)cc3c3c2-c2ccc(OC)cc2C3=O)cc1 | 6.44 | > 10 | > 10 | > 10 | > 10 | > 10 | –
15 | CN(C)CCCOc1ccc(-c2nc3ccccc3c3c2-c2ccc(OCCCN(C)C)cc2C3=O)cc1 | 5.35 | 3.07 | 4.35 | 5.39 | 3.68 | 3.05 | –
16 | CN(C)CCCOc1ccc(-c2nc3ccc(F)cc3c3c2-c2ccc(O)cc2C3=O)cc1 | 6.13 | 6.35 | 5.92 | 5.62 | 4.75 | 6.72 | –
17 | O=C1c2cc(OCCN3CCCCC3)ccc2-c2c(-c3ccc(OCCN4CCCCC4)cc3)nc3ccc(OCCN4CCCCC4)cc3c21 | 6.26 | 0.81 | 0.7 | 6.07 | 4.64 | 5.02 | –
18 | CN(C)CCCOc1ccc(-c2nc3ccc(OCCCN(C)C)cc3c3c2-c2ccc(OCCCN(C)C)cc2C3=O)cc1 | 5.18 | 0.68 | 0.6 | 4.25 | 6.2 | 4.44 | Activity (A549 [18]): Dose-dependent effect; Activity (A549 [19]): Active; Activity (A549 [20]): 9.8%; Activity (A549 [7]): 12.3%; Activity (A549 [8]): 15.8%; Activity (A549 [21]): 16.3%; Activity (A549 [22]): Active; Activity (A549 [23]): Active; Activity (A549 [12]): 71.9%; Activity (A549 [13]): 17.1%; Activity (A549 [24]): 1.5%; Activity (A549 [14]): 11%; Activity (A549 [25]): 73.9%; Activity (A549 [15]): 2%; Activity (A549 [26]): Active; Activity (A549 [16]): 13.6%; Activity (A549 [27]): Active; Activity (A549 [17]): 75%
19 | CN(C)CCCOc1ccc(-c2nc3ccccc3c3c2-c2ccc(O)cc2C3=O)cc1 | 6.39 | 5.87 | 5.59 | 6.82 | 4.61 | 5.34 | –
20 | O=C1c2cc(OCCN3CCCCC3)ccc2-c2c(-c3ccc(OCCN4CCCCC4)cc3)nc3ccccc3c21 | 6.38 | 5.68 | 4.32 | 6.24 | 4.34 | 1.35 | –
21 | CC[C@@]1(O)C(=O)OCc2c1cc1n(c2=O)Cc2cc3c(CN(C)C)c(O)ccc3nc2-1 [TOPOTECAN] | > 10 | 5.98 | 3.83 | 4.95 | 4.25 | 0.22 | –
22 | O=C1c2cc(OCCN3CCCCC3)ccc2-c2c(-c3ccc(OCCN4CCCCC4)cc3)nc3ccc(F)cc3c21 | 0.79 | 6.24 | 2.82 | 3 | 4.52 | 0.66 | –
23 | CN(C)CCCOc1ccc(-c2nc3ccc(F)cc3c3c2-c2ccc(OCCCN(C)C)cc2C3=O)cc1 | 0.72 | 3.67 | 0.61 | 0.59 | 1.86 | 0.67 | –
